Source: publication PMC11463018 (Journal of Enzyme Inhibition and Medicinal Chemistry, 2024)

How the values were obtained:
RPMI-8226 = assay: cells; assay type: cell-based; details: Homo sapiens, RPMI-8226, read-out: Antiproliferative effect IC50, RPMI-8226
JAK1 = JAK1 (Homo sapiens, UniProt P23458); assay: Kinase inhibition assay; assay type: biochemical
HDAC6 = biological target: T1, HDAC6 (Homo sapiens, UniProt Q9UBN7); assay: In vitro HDAC enzyme assay; assay type: biochemical
T1 sequence (Q9UBN7 1-1215): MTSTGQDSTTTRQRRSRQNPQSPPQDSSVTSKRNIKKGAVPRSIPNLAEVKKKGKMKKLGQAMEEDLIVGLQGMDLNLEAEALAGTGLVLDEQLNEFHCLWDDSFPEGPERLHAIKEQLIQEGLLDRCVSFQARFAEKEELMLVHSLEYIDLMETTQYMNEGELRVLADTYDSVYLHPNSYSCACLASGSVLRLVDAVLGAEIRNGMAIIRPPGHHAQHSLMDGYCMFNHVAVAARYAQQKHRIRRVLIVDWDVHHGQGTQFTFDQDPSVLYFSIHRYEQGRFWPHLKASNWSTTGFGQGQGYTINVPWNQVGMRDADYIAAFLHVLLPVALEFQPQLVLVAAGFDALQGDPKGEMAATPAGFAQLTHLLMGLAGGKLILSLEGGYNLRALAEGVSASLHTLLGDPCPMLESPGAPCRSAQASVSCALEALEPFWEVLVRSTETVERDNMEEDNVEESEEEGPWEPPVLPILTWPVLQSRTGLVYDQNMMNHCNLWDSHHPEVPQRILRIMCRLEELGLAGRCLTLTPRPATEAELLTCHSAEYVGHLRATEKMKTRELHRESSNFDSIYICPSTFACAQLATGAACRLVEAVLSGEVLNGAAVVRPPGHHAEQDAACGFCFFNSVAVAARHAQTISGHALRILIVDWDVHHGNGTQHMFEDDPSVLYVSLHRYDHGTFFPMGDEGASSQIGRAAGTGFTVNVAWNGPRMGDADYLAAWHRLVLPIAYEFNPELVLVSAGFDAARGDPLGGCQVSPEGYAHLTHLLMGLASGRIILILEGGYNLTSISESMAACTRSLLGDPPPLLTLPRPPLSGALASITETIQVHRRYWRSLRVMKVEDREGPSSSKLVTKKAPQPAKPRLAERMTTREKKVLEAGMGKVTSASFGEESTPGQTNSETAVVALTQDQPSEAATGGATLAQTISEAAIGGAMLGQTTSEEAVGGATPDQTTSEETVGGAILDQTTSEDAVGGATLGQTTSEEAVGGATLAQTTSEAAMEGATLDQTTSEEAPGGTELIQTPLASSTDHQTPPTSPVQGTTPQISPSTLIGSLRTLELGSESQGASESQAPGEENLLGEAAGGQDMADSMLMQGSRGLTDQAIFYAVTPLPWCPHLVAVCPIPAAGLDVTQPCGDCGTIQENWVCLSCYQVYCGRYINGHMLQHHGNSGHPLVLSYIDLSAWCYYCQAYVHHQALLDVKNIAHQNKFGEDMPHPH

MDA-MB-231 = assay: cells; assay type: cell-based; details: Homo sapiens, MDA-MB-231, read-out: Antiproliferative effect IC50, MDA-MB-231
[1] = Microsomal stability assay; assay type: in vitro ADME; details: human, human liver microsomes, pH 7.4
Procedure, shortened: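 Human liver microsomes at 0.8 mg/mL, with magnesium chloride and potassium phosphate buffer (pH 7.4), incubated with test compound at 0.5 μM. Mix prewarmed 5 min at 37 °C, then started with NADPH. Stopped at 0, 5, 10, 15, 30, 60 or 90 min with ice-cold ethyl acetate, spun 4000 rpm for 10 min at 4 °C. Supernatant analysed by LC-MS/MS and half-life determined.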

JAK1, sequence (P23458 whole entry): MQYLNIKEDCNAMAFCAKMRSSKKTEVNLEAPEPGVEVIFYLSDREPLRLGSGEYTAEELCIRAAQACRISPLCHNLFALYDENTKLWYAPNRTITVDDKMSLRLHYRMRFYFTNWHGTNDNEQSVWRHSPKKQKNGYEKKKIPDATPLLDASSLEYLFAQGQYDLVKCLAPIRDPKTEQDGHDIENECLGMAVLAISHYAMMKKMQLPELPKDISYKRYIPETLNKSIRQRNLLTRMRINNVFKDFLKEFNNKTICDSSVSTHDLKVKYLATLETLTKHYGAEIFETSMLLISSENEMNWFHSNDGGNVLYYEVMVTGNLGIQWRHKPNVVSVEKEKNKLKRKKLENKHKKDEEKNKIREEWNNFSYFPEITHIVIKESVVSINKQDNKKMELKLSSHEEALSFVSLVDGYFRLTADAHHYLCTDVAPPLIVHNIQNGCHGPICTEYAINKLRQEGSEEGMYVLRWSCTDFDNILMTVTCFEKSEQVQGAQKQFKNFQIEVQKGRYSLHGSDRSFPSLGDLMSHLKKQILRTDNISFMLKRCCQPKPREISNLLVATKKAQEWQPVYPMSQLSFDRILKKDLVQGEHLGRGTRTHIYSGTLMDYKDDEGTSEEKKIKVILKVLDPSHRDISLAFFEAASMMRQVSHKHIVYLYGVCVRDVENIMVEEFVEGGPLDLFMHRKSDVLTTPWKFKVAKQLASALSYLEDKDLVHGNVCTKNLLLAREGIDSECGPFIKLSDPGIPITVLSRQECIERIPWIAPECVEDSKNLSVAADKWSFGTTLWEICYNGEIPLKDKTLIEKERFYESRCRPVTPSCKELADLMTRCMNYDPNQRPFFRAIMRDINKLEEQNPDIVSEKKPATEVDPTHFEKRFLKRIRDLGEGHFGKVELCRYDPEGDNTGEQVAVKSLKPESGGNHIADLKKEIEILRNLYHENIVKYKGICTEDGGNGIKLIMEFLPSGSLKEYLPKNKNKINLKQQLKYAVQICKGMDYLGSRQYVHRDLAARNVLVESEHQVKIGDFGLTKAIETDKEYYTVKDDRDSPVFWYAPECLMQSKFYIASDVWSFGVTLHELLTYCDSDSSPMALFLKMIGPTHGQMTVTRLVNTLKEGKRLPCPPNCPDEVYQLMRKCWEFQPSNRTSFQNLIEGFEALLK

IC50 (RPMI-8226) [nM]	IC50 (JAK1) [nM]	IC50 (HDAC6) [nM]	IC50 (MDA-MB-231) [nM]	half-life at 0.5 μM [1] [min]	Structure (SMILES)
460 ± 30	320 ± 18	9.5 ± 0.72	900 ± 30	–	O=C(NO)c1ccc(CNc2nc3cccc(-c4ccccc4)n3n2)cc1 [Compound 16a, N-hydroxy-4-(((5-phenyl-[1,2, 4]triazolo[1,5-a]pyridin-2-yl)amino)methyl)benzamide]
290 ± 10	146 ± 8.5	8.75 ± 0.46	840 ± 40	–	COc1ccc(-c2cccc3nc(NCc4ccc(C(=O)NO)cc4)nn23)cc1 [Compound 16b, N-hydroxy-4-(((5–(4-methoxyphenyl)-[1,2, 4]triazolo[1,5-a]pyridin-2-yl)amino)methyl)benzamide]
310 ± 20	190 ± 10	8.4 ± 0.39	950 ± 20	–	COc1cccc(-c2cccc3nc(NCc4ccc(C(=O)NO)cc4)nn23)c1 [Compound 16c, N-hydroxy-4-(((5–(3-methoxyphenyl)-[1,2, 4]triazolo[1,5-a]pyridin-2-yl)amino)methyl)benzamide]
–	750 ± 30	10.2 ± 0.8	–	–	COc1ccccc1-c1cccc2nc(NCc3ccc(C(=O)NO)cc3)nn12 [Compound 16d, N-hydroxy-4-(((5–(2-methoxyphenyl)-[1,2, 4]triazolo[1,5-a]pyridin-2-yl)amino)methyl)benzamide]
–	304 ± 16	11 ± 0.7	–	–	Cc1ccc(-c2cccc3nc(NCc4ccc(C(=O)NO)cc4)nn23)cc1 [Compound 16e, N-hydroxy-4-(((5-(p-tolyl)-[1,2, 4]triazolo[1,5-a]pyridin-2-yl)amino)methyl)benzamide]
–	315 ± 15	13.7 ± 0.88	–	–	Cc1cccc(-c2cccc3nc(NCc4ccc(C(=O)NO)cc4)nn23)c1 [Compound 16f, N-hydroxy-4-(((5-(m-tolyl)-[1,2, 4]triazolo[1,5-a]pyridin-2-yl)amino)methyl)benzamide]
–	550 ± 32	16 ± 1.1	–	–	Cc1ccccc1-c1cccc2nc(NCc3ccc(C(=O)NO)cc3)nn12 [Compound 16g, N-hydroxy-4-(((5-(o-tolyl)-[1,2, 4]triazolo[1,5-a]pyridin-2-yl)amino)methyl)benzamide]
–	365 ± 25	9.65 ± 0.23	–	–	O=C(NO)c1ccc(CNc2nc3cccc(-c4cccc(Cl)c4)n3n2)cc1 [Compound 16h, 4-(((5–(3-chlorophenyl)-[1,2, 4]triazolo[1,5-a]pyridin-2-yl)amino)methyl)-N-hydroxybenzamide]
–	400 ± 28	12.2 ± 0.3	–	–	O=C(NO)c1ccc(CNc2nc3cccc(-c4ccccc4Cl)n3n2)cc1 [Compound 16i, 4-(((5–(2-chlorophenyl)-[1,2, 4]triazolo[1,5-a]pyridin-2-yl)amino)methyl)-N-hydroxybenzamide]
280 ± 60	295 ± 16	8.9 ± 0.16	880 ± 60	–	O=C(NO)c1ccc(CNc2nc3cccc(-c4ccc(F)cc4)n3n2)cc1 [Compound 16j, 4-(((5–(4-fluorophenyl)-[1,2, 4]triazolo[1,5-a]pyridin-2-yl)amino)methyl)-N-hydroxybenzamide]
–	390 ± 24	6.15 ± 0.12	–	–	O=C(NO)c1ccc(CNc2nc3cccc(-c4ccc(Cl)c(Cl)c4)n3n2)cc1 [Compound 16k, 4-(((5–(3,4-dichlorophenyl)-[1,2, 4]triazolo[1,5-a]pyridin-2-yl)amino)methyl)-N-hydroxybenzamide]
–	460 ± 8	11.4 ± 0.88	–	–	O=C(NO)c1ccc(CNc2nc3cccc(-c4ccc(C(F)(F)F)cc4)n3n2)cc1 [Compound 16l, N-hydroxy-4-(((5–(4-(trifluoromethyl)phenyl)-[1,2, 4]triazolo[1,5-a]pyridin-2-yl)amino)methyl)benzamide]
–	685 ± 50	20.5 ± 0.78	–	–	O=C(NO)c1ccc(CNc2nc3cccc(-c4cc(C(F)(F)F)cc(C(F)(F)F)c4)n3n2)cc1 [Compound 16m, 4-(((5–(3,5-bis(trifluoromethyl)phenyl)-[1,2, 4]triazolo[1,5-a]pyridin-2-yl)amino)methyl)-N-hydroxybenzamide]
17500 ± 1000	–	–	27200 ± 1500	–	O=C(Nc1nc2cccc(-c3ccc(CN4CCS(=O)(=O)CC4)cc3)n2n1)C1CC1 [Filgotinib, reference compound]
–	–	–	–	408	O=C(CCCCCCC(=O)Nc1ccccc1)NO [SAHA, vorinostat, reference compound]
